# From ChEMBL document CHEMBL1255417, “Correlation between in vitro activity of posaconazole and in vivo efficacy against Rhizopus oryzae infection in mice” (Antimicrob Agents Chemother, 2010)
# Calls of active or inactive are those of the source. No cut-off for these calls is given here.
# Tests used:
# Rhizopus arrhizus [1] = experiment: Antifungal activity against drug-intermediate Rhizopus oryzae UTHSC 05-3032 infected in OF1 mouse assessed as reduction in kidney fungal load at 10-30 mg/kg, po bid treated 24 hrs after fungal infection; type: functional, organism-based
# How it was run: (§1)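 Tissue burden in immunosuppressed male OF1 mice, using cyclophosphamide 200 mg/kg i.p. plus 5-fluorouracil 150 mg/kg i.v. on day −1. Mice received 2 × 10^4 CFU i.v. by tail vein, then oral gavage at 10, 20 or 30 mg/kg BID from 24 h post-challenge, with ceftazidime cover; untreated controls. Groups of 10 were killed on day 4. Kidneys and brains were homogenized in 2 ml saline, serially diluted 10-fold, plated on PDA and counted after 24 h at 35°C.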
# Rhizopus arrhizus [2] = experiment: Antifungal activity against drug-susceptible Rhizopus oryzae UTHSC 04-2159 after 24 to 48 hrs; type: functional
# How it was run: (§2)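 Minimum fungicidal concentration: 20 µl from each microdilution well showing complete inhibition (optically clear) plated on potato dextrose agar, incubated 35°C for 24 to 48 h; MFC taken as lowest drug concentration giving no growth.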
# Rhizopus arrhizus [3] = experiment: Antifungal activity against drug-intermediate Rhizopus oryzae UTHSC 07-365 infected in OF1 mouse assessed as reduction in kidney fungal load at 10-30 mg/kg, po bid treated 24 hrs after fungal infection; type: functional, organism-based; how it was run: as §1
# Rhizopus arrhizus [4] = experiment: Antifungal activity against drug-susceptible Rhizopus oryzae UTHSC 06-4152 by broth microdilution method; type: functional
# How it was run: (§3)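 Posaconazole MIC in ug/ml, determined by broth microdilution following the CLSI guidelines for moulds (M38-A2).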
# Rhizopus arrhizus [5] = experiment: Antifungal activity against drug-susceptible Rhizopus oryzae UTHSC 04-1220 at 5 ug by disk diffusion assay; type: functional; details: read-out: DIZ
# How it was run: (§4)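 Neo-Sensitabs tablet diffusion on Mueller-Hinton agar, following guidelines for molds; 9 mm tablets containing 5 µg posaconazole; inhibition zone diameter measured in mm; zone breakpoints applied at 24 h.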
# Rhizopus arrhizus [6] = experiment: Antifungal activity against drug-intermediate Rhizopus oryzae UTHSC 03-3165 at 5 ug by disk diffusion assay; type: functional; details: read-out: DIZ
# How it was run: (§5)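 Neo-Sensitabs tablet diffusion on Mueller-Hinton agar, following the guidelines for molds. Tablets were 9 mm in diameter and held 5 µg of drug. The read-out was inhibition zone diameter in mm.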
# Rhizopus arrhizus [7] = experiment: Antifungal activity against drug-susceptible Rhizopus oryzae UTHSC 05-2447 by broth microdilution method; type: functional
# How it was run: (§6)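 CLSI broth microdilution for filamentous fungi (M38-A2); MIC recorded in µg/ml against clinical isolates; breakpoints applied at 24 h.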
# Rhizopus arrhizus [8] = experiment: Antifungal activity against drug-intermediate Rhizopus oryzae UTHSC 07-365 infected in OF1 mouse assessed as increase in mouse survival at 20-30 mg/kg, po bid treated 24 hrs after fungal infection; type: functional, organism-based
# How it was run: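 Survival model in male OF1 mice, 30 g. Mice were immunosuppressed 1 day before infection with cyclophosphamide 200 mg/kg i.p. plus 5-fluorouracil 150 mg/kg i.v., then infected i.v. via lateral tail vein with 2 × 10^4 CFU in 0.2 ml saline. Oral gavage at 10, 20 or 30 mg/kg BID began 24 h post-challenge for 7 days. Ceftazidime 5 mg/day s.c. was given days 1–7. Groups of 10 were checked daily for 20 days; untreated controls.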
# Rhizopus arrhizus [9] = experiment: Antifungal activity against drug-intermediate Rhizopus oryzae UTHSC 05-114 after 24 to 48 hrs; type: functional
# Rhizopus arrhizus [10] = experiment: Antifungal activity against drug-susceptible Rhizopus oryzae UTHSC 06-731 after 24 to 48 hrs; type: functional
# Rhizopus arrhizus [11] = experiment: Antifungal activity against drug-susceptible Rhizopus oryzae UTHSC 06-4152 at 5 ug by disk diffusion assay; type: functional; details: read-out: DIZ
# How it was run: (§7)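 Neo-Sensitabs tablet diffusion on Mueller-Hinton agar, run per the mould guidelines. Tablets are 9 mm in diameter and carry 5 ug posaconazole. The read-out is the inhibition zone diameter in mm.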
# Rhizopus arrhizus [12] = experiment: Antifungal activity against drug-susceptible Rhizopus oryzae UTHSC 06-4133 after 24 to 48 hrs; type: functional
# How it was run: (§8)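 Minimum fungicidal concentration taken from the broth microdilution plates. From each well with complete inhibition (optically clear), 20 ul is plated on potato dextrose agar. Plates are incubated at 35°C for 24 to 48 h. The MFC is the lowest drug concentration giving no growth.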
# Rhizopus arrhizus [13] = experiment: Antifungal activity against drug-susceptible Rhizopus oryzae UTHSC 02-2882 at 5 ug by disk diffusion assay; type: functional; details: read-out: DIZ; how it was run: as §5
# Rhizopus arrhizus [14] = experiment: Antifungal activity against drug-intermediate Rhizopus oryzae UTHSC 05-3032 at 5 ug by disk diffusion assay; type: functional; details: read-out: DIZ; how it was run: as §5
# Rhizopus arrhizus [15] = experiment: Antifungal activity against drug-susceptible Rhizopus oryzae UTHSC 06-4133 by broth microdilution method; type: functional; how it was run: as §3
# Rhizopus arrhizus [16] = experiment: Antifungal activity against drug-susceptible Rhizopus oryzae UTHSC 06-2374 at 5 ug by disk diffusion assay; type: functional; details: read-out: DIZ; how it was run: as §7
# Rhizopus arrhizus [17] = experiment: Antifungal activity against drug-susceptible Rhizopus oryzae UTHSC 04-1220 after 24 to 48 hrs; type: functional; how it was run: as §2
# Rhizopus arrhizus [18] = experiment: Antifungal activity against drug-susceptible Rhizopus oryzae UTHSC 05-1502 by broth microdilution method; type: functional; how it was run: as §6
# Rhizopus arrhizus [19] = experiment: Antifungal activity against drug-susceptible Rhizopus oryzae UTHSC 03-547 at 5 ug by disk diffusion assay; type: functional; details: read-out: DIZ; how it was run: as §4
# Rhizopus arrhizus [20] = experiment: Antifungal activity against drug-susceptible Rhizopus oryzae UTHSC 06-4035 at 5 ug by disk diffusion assay; type: functional; details: read-out: DIZ; how it was run: as §7
# Rhizopus arrhizus [21] = experiment: Antifungal activity against drug-susceptible Rhizopus oryzae UTHSC 2868 after 24 to 48 hrs; type: functional
# Rhizopus arrhizus [22] = experiment: Antifungal activity against drug-susceptible Rhizopus oryzae UTHSC 05-3111 after 24 to 48 hrs; type: functional; how it was run: as §8
# Rhizopus arrhizus [23] = experiment: Antifungal activity against drug-susceptible Rhizopus oryzae UTHSC 06-3913 at 5 ug by disk diffusion assay; type: functional; details: read-out: DIZ; how it was run: as §7
# Rhizopus arrhizus [24] = experiment: Antifungal activity against drug-susceptible Rhizopus oryzae UTHSC 06-434 after 24 to 48 hrs; type: functional; how it was run: as §8
# Rhizopus arrhizus [25] = experiment: Antifungal activity against drug-susceptible Rhizopus oryzae UTHSC 05-1502 after 24 to 48 hrs; type: functional; how it was run: as §2
# Rhizopus arrhizus [26] = experiment: Antifungal activity against drug-susceptible Rhizopus oryzae UTHSC 05-1679 by broth microdilution method; type: functional; how it was run: as §6
# Rhizopus arrhizus [27] = experiment: Antifungal activity against drug-susceptible Rhizopus oryzae UTHSC 06-89 infected in OF1 mouse assessed as increase in mouse survival at 20-30 mg/kg, po bid treated 24 hrs after fungal infection; type: functional, organism-based
# Rhizopus arrhizus [28] = experiment: Antifungal activity against drug-susceptible Rhizopus oryzae UTHSC 03-1826 at 5 ug by disk diffusion assay; type: functional; details: read-out: DIZ; how it was run: as §5
# Rhizopus arrhizus [29] = experiment: Antifungal activity against drug-susceptible Rhizopus oryzae UTHSC 04-1241 at 5 ug by disk diffusion assay; type: functional; details: read-out: DIZ; how it was run: as §4
# Rhizopus arrhizus [30] = experiment: Antifungal activity against drug-susceptible Rhizopus oryzae UTHSC 03-3110 after 24 to 48 hrs; type: functional; how it was run: as §2
# Rhizopus arrhizus [31] = experiment: Antifungal activity against drug-intermediate Rhizopus oryzae UTHSC 03-285 by broth microdilution method; type: functional
# How it was run: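 Broth microdilution MIC in µg/ml, run per the CLSI (formerly NCCLS) guideline for filamentous fungi, M38-A2.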
# Rhizopus arrhizus [32] = experiment: Antifungal activity against drug-susceptible Rhizopus oryzae UTHSC 03-299 at 5 ug by disk diffusion assay; type: functional; details: read-out: DIZ; how it was run: as §4
# Rhizopus arrhizus [33] = experiment: Antifungal activity against drug-susceptible Rhizopus oryzae UTHSC 04-278 at 5 ug by disk diffusion assay; type: functional; details: read-out: DIZ; how it was run: as §4
# Rhizopus arrhizus [34] = experiment: Antifungal activity against drug-susceptible Rhizopus oryzae UTHSC 06-89 by broth microdilution method; type: functional
# Rhizopus arrhizus [35] = experiment: Antifungal activity against drug-susceptible Rhizopus oryzae UTHSC 06-2457 by broth microdilution method; type: functional; how it was run: as §3
smiles,measurement,setting,value
CC[C@@H]([C@H](C)O)n1ncn(-c2ccc(N3CCN(c4ccc(OC[C@@H]5CO[C@@](Cn6cncn6)(c6ccc(F)cc6F)C5)cc4)CC3)cc2)c1=O [POSACONAZOLE],Activity,Rhizopus arrhizus [1],inactive
same,MFC,Rhizopus arrhizus [2],1 µg/mL
same,Activity,Rhizopus arrhizus [3],Active
same,MIC,Rhizopus arrhizus [4],0.25 µg/mL
same,zone of inhibition at 5 µg/disc,Rhizopus arrhizus [5],20 mm
same,zone of inhibition at 5 µg/disc,Rhizopus arrhizus [6],16 mm
same,MIC,Rhizopus arrhizus [7],1 µg/mL
same,Activity,Rhizopus arrhizus [8],Active
same,MFC,Rhizopus arrhizus [9],16 µg/mL
same,MFC,Rhizopus arrhizus [10],0.5 µg/mL
same,zone of inhibition at 5 µg/disc,Rhizopus arrhizus [11],22 mm
same,MFC,Rhizopus arrhizus [12],1 µg/mL
same,zone of inhibition at 5 µg/disc,Rhizopus arrhizus [13],22 mm
same,zone of inhibition at 5 µg/disc,Rhizopus arrhizus [14],14 mm
same,MIC,Rhizopus arrhizus [15],0.5 µg/mL
same,zone of inhibition at 5 µg/disc,Rhizopus arrhizus [16],23 mm
same,MFC,Rhizopus arrhizus [17],1 µg/mL
same,MIC,Rhizopus arrhizus [18],0.5 µg/mL
same,zone of inhibition at 5 µg/disc,Rhizopus arrhizus [19],25 mm
same,zone of inhibition at 5 µg/disc,Rhizopus arrhizus [20],17 mm
same,MFC,Rhizopus arrhizus [21],8 µg/mL
same,MFC,Rhizopus arrhizus [22],2 µg/mL
same,zone of inhibition at 5 µg/disc,Rhizopus arrhizus [23],20 mm
same,MFC,Rhizopus arrhizus [24],1 µg/mL
same,MFC,Rhizopus arrhizus [25],1 µg/mL
same,MIC,Rhizopus arrhizus [26],0.5 µg/mL
same,Activity,Rhizopus arrhizus [27],Active
same,zone of inhibition at 5 µg/disc,Rhizopus arrhizus [28],18 mm
same,zone of inhibition at 5 µg/disc,Rhizopus arrhizus [29],22 mm
same,MFC,Rhizopus arrhizus [30],1 µg/mL
same,MIC,Rhizopus arrhizus [31],2 µg/mL
same,zone of inhibition at 5 µg/disc,Rhizopus arrhizus [32],15 mm
same,zone of inhibition at 5 µg/disc,Rhizopus arrhizus [33],18 mm
same,MIC,Rhizopus arrhizus [34],0.25 µg/mL
same,MIC,Rhizopus arrhizus [35],1 µg/mL
